# Data: ChEMBL document CHEMBL4513216, “Probing the Open Global Health Chemical Diversity Library for Multistage-Active Starting Points for Next-Generation Antimalarials” (ACS Infect Dis, 2020)
# Test: Toxicity liver stage against HepG2, at 10uM
# Type: cell-based
# Set-up: test concentration 10 uM, cell line HepG2-A16-CD81EGFP
# Details: human, HepG2-A16-CD81EGFP cells; read-out: INHIBITION
# Procedure, shortened: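 Uninfected HepG2-A16-CD81EGFP cells, 3 × 10^3 per well, 1536-well, plated on prespotted compound at 10 μM final, parasite-free screening media added to match infected plates; puromycin 10 μM positive, DMSO 0.5% negative; run in parallel with 48 h PbLuc assay at 37 °C, 5% CO2; viability by CellTiter-Glo luminescence, normalized to controls.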
structure (smiles),measurement,value
CCOC(=O)C1CCN(C(=O)Cn2ccc3cc(Br)ccc32)CC1,cytotoxicity at 10 µM,-8.23%
COCc1cc(N2CCOC(c3ccc(Cl)c(Cl)c3)C2)ncn1 (stereo unspecified),cytotoxicity at 10 µM,0.635%
Cc1cccc(-c2nc(CN3CCc4c(ncn4C)C3)no2)c1,cytotoxicity at 10 µM,-9.42%
Cc1ccc(CN2CCCC3(COCCN(Cc4c[nH]nn4)C3)C2)s1 (stereo unspecified),cytotoxicity at 10 µM,-1.31%
Cc1occc1C(=O)N1CCC(C(O)c2ccc(F)cc2)CC1 (stereo unspecified),cytotoxicity at 10 µM,-2.69%
Cc1ccc(-n2nnc(CC(=O)N3CCOCC3)c2C)cc1,cytotoxicity at 10 µM,-12.9%
O=C(Nc1cc(C2CCOCC2)[nH]n1)c1ccc(Cl)cn1,cytotoxicity at 10 µM,0.78%
Cc1ccc(-n2nnnc2SCN2CCCCC2=O)cc1C,cytotoxicity at 10 µM,-46.6%
Cc1nn(-c2ccc(C(=O)O)cc2)c2c1C(c1cccs1)SCC(=O)N2 (stereo unspecified),cytotoxicity at 10 µM,-0.607%
Cc1nccn1C1CCCN(C(=O)c2ccc(N(C)C)nn2)C1 (stereo unspecified),cytotoxicity at 10 µM,-17.7%
Cn1nnnc1SCC(=O)N1CCN(C(=O)C2CC2c2cccs2)CC1 (stereo unspecified),cytotoxicity at 10 µM,8.58%
O=C(Cc1ccsc1)N1CCC2(CCCN(CC3CCOCC3)C2)C1 (stereo unspecified),cytotoxicity at 10 µM,-135%
CCCNc1ncc(CN2CCC3(CC2)CNC(=O)C3)cn1,cytotoxicity at 10 µM,-7.07%
CN1N=C(C(=O)N2CCCC(CCc3ccccc3F)C2)CCC1=O (stereo unspecified),cytotoxicity at 10 µM,-6.67%
COc1ccc(F)cc1-c1ccccc1CC1CNCCNC1=O (stereo unspecified),cytotoxicity at 10 µM,3.48%
NC(=O)NC1CCN(Cc2ccc(Br)c(F)c2)CC1,cytotoxicity at 10 µM,-1.57%
Cc1cncnc1C1CCN(CC(N)=O)CC1,cytotoxicity at 10 µM,-6.84%
Nc1nccnc1C1CN(C(=O)COc2cccnc2)CCO1 (stereo unspecified),cytotoxicity at 10 µM,-1.83%
CCN(Cc1nonc1C)C(=O)Cn1nc(C(F)(F)F)cc1C,cytotoxicity at 10 µM,0.7%
CCCc1nc(C(C)(C)NC(=O)C2CC(=O)N(CC3CC3)C2)no1 (stereo unspecified),cytotoxicity at 10 µM,-3.61%
O=C(c1cn(CCN2CCCCC2)nn1)N1CCCO1,cytotoxicity at 10 µM,5.87%
CCCc1nncn1-c1cc(OC)ccc1OC,cytotoxicity at 10 µM,7.93%
O=S(=O)(C1CC1)N1CCCn2cnc(COc3cccnc3)c2C1,cytotoxicity at 10 µM,1.4%
Cc1nsc(C(=O)NCCc2ccc(S(N)(=O)=O)cc2)n1,cytotoxicity at 10 µM,7.11%
COc1ccc(C(=O)N2CCC(Nc3ccc(C)nn3)CC2)cc1,cytotoxicity at 10 µM,-8.51%
CCc1ccc(CN(CCCn2ccnc2)Cc2ccc(C)s2)o1,cytotoxicity at 10 µM,3.86%
NC(=O)CN1CCCN(C(=O)Cc2ccc(Br)cc2)CC1,cytotoxicity at 10 µM,-6.58%
Cc1cc(O)c(OCC(=O)/N=c2\[nH]c(C)c(C)s2)cn1,cytotoxicity at 10 µM,8.6%
COCCN1CCN(Cc2ccc(F)c(C)c2)[C@H]2CS(=O)(=O)C[C@H]21,cytotoxicity at 10 µM,-25.5%
CCN(CC)Cc1cc(C(=O)N2CCCC(CC)(C(=O)O)C2)c(C)o1 (stereo unspecified),cytotoxicity at 10 µM,7.25%
Cc1cc(C)n(CC2CN(CC(=O)NCc3ccccn3)CCO2)n1 (stereo unspecified),cytotoxicity at 10 µM,-5.07%
COCCN1C(=O)[C@]2(CC[C@@H]3CN(C(=O)NC4CCCC4)C[C@@H]32)N=C1C,cytotoxicity at 10 µM,-8.85%
N#Cc1ccsc1C(=O)N1CCCCC1Cn1cccn1 (stereo unspecified),cytotoxicity at 10 µM,3.36%
CC(NC(=O)c1coc(COc2cccc(F)c2)n1)c1nnc(N)s1 (stereo unspecified),cytotoxicity at 10 µM,-144%
CCc1ccccc1-n1cc(O)c(C(=O)N2CCCCC2)n1,cytotoxicity at 10 µM,0.495%
CCN(CC)CCN(C)c1nc(-c2ccc(Cl)cc2)nc2c1CNC2,cytotoxicity at 10 µM,1.78%
Cc1ccc(C(=O)NCCCn2cncn2)c(=O)[nH]1,cytotoxicity at 10 µM,-14.4%
c1cc(CNCCC2CCCO2)ccn1 (stereo unspecified),cytotoxicity at 10 µM,-0.95%
Cc1cc(C)c(CNC(=O)NCC(c2ccccc2)N(C)C)c(=O)[nH]1 (stereo unspecified),cytotoxicity at 10 µM,-3.19%
CCCn1nc2c(cc1=O)CN(CC(=O)Nc1ccncc1)CC2,cytotoxicity at 10 µM,-17.8%
COc1cccc(CN2CCCC(c3cc(C(N)=O)[nH]n3)C2)c1 (stereo unspecified),cytotoxicity at 10 µM,-1.67%
N#Cc1cccc(C(=O)N2CCc3c(COCC4CC4)cncc3C2)c1,cytotoxicity at 10 µM,8.25%
CC(=O)Nc1cc2c(cc1C)OCO2,cytotoxicity at 10 µM,10.5%
COc1ccc(C(=O)N2CCCCC2c2nccs2)c(OC)c1 (stereo unspecified),cytotoxicity at 10 µM,-10.7%
CCc1ccc2nc(NCCOCCO)cc(C)c2c1,cytotoxicity at 10 µM,-2.78%
N#Cc1cccnc1OC1CCN(S(=O)(=O)c2ccc(F)c(Cl)c2)CC1,cytotoxicity at 10 µM,6.27%
CC(C)SCCNC(=O)c1cccc2ccnn12,cytotoxicity at 10 µM,-51.6%
c1cnnc(N2CCCC2CNCc2nc(-c3ccco3)no2)c1 (stereo unspecified),cytotoxicity at 10 µM,-10.2%
CN1CCC(Cc2noc(-c3cccc(OCC(N)=O)c3)n2)CC1,cytotoxicity at 10 µM,-4.42%
NC(=O)C1CCCN1Cc1cccc(NC(=O)c2ccsc2)c1 (stereo unspecified),cytotoxicity at 10 µM,16.3%
CCOc1ccc(Cl)cc1C1CCCCN1 (stereo unspecified),cytotoxicity at 10 µM,9.15%
CCCn1ncc(CN(Cc2cccnc2)Cc2ccsc2)c1C,cytotoxicity at 10 µM,13.1%
CC(C(N)=O)n1nc(-c2cccs2)cc(N)c1=O (stereo unspecified),cytotoxicity at 10 µM,6.44%
CN(C)C(=O)CNC(=O)Nc1cccc(Cl)c1SC(F)F,cytotoxicity at 10 µM,1.31%
CC(C)N1CCC(C(=O)N(C)C(C)c2ccon2)CC1 (stereo unspecified),cytotoxicity at 10 µM,5.16%
CC(=O)c1nn(-c2cccc(Cl)c2)c(C)c1C(C)=O,cytotoxicity at 10 µM,-3.55%
